Measurements taken from PubChem BioAssay.
Active and inactive are the calls of the source.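 Rule for the calls, unless noted: active = compounds giving at least 50% inhibition in the cell-based MKP-3 phosphatase rescue imaging test; inactive = the rest.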

Assays:
[1] = inhibitors of TNFa-induced NFkB p65 translocation, primary screen, imaging, HUVEC, MLSMR starter and 10KST1 sets (AID 438;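 active = inhibition above 20% together with a positive visual image hit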;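 note: compound added about 3h40 before a 20 min TNFalpha stimulation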;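 for inhibition: signal is the nuclear over cytoplasmic p65 intensity ratio per well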); settings: HUVEC TNFa-induced p65 nuclear translocation; cell count: measured here: nuclei count (cytotoxicity indicator), at 2.08 µM; inhibition: at 2 µM, stronger effect = higher value, 0% TNFa-plus-vehicle, 100% no-TNFa wells
[2] = inhibitors of E-selectin induction by TNFa, primary screen, imaging, HUVEC, immunofluorescence, MLSMR starter and 10KST1 sets (AID 487;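 active = visually confirmed hit in the image check and inhibition above 20%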;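 for inhibition: signal is fraction of cell area covered by stained E-selectin grains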;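 for nuclei count: 100% = median nuclei count of all wells on the same plate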); settings: HUVEC TNFalpha-induced E-selectin immunofluorescence imaging, at 2 µM; inhibition: stronger effect = higher value; nuclei count: measured here: cell number, toxicity
[3] = DUSP6 inhibitors restoring Erk phosphorylation by chemical complementation, primary imaging in DUSP6-transfected HeLa (AID 609); settings: HeLa MKP-3 transfected, phospho-Erk imaging KS statistic, at 10 µM, cells stimulated with TPA for 15 min;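 for inhibition: phospho-Erk level distribution per well compared with pooled transfected vehicle control wells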
[4] = target: Dual specificity protein phosphatase 6 (Homo sapiens) (UniProt Q16828); assay: as above; settings: HeLa MKP-3 transfected, phospho-Erk imaging KS statistic; at 10 µM; stronger effect = higher value; cells stimulated with TPA for 15 min
Chain of Dual specificity protein phosphatase 6 (Homo sapiens) (Q16828 whole entry, looked up): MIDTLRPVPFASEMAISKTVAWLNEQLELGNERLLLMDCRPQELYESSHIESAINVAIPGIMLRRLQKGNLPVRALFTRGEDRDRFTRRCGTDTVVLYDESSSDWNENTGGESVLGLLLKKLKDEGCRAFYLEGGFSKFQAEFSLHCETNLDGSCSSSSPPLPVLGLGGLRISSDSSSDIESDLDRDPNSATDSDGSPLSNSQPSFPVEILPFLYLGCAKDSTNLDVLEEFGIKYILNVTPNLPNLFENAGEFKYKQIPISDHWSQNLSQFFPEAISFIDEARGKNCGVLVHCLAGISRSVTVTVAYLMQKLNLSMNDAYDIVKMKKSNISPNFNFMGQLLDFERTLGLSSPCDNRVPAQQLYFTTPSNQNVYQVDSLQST

[5] = target: Voltage-gated potassium channel subunit beta-2 (Rattus norvegicus) (UniProt P62483); assay: KvBeta enzyme negative modulators, primary screen, biochemical, NADPH fluorescence (AID 622;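 active = fluorescence slope higher than the sample average by over 3 SD, cut at about -0.22 in these data, passing the limit was not always enough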;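 note: slope of raw intensity against log time taken from 70 to 1610 s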); settings: recombinant KvBeta, 4-cyanobenzaldehyde reduction, at 10 µM, stronger effect = higher value
Chain of Voltage-gated potassium channel subunit beta-2 (Rattus norvegicus) (P62483 whole entry, looked up): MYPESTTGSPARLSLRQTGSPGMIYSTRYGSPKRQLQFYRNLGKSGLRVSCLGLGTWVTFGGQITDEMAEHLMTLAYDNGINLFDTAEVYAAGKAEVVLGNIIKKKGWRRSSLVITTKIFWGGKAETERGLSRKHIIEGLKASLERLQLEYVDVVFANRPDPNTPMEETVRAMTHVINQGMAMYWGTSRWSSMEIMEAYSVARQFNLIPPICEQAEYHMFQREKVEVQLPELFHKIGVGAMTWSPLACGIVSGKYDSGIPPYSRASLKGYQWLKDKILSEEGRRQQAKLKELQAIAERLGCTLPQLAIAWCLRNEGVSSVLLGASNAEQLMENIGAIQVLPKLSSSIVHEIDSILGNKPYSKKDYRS

[6] = target: Voltage-gated potassium channel subunit beta-2 (Rattus norvegicus) (UniProt P62483); assay: KvBeta positive modulators, primary screen, biochemical, NADPH fluorescence (AID 623;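 active = NADPH fluorescence slope more negative than the mean of all samples by about 3 SD, 99.7% confidence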;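 note: fluorescence intensity change per second fitted from 20 to 320 s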); settings: Recombinant KvBeta, NADPH fluorescence decrease slope, 10 min; at 10 µM; stronger effect = lower value
[7] = target: Alpha-2C adrenergic receptor (Homo sapiens) (UniProt P18825); assay: modulators of alpha2C/GIRK thallium flux, primary screen, cell-based, HEK293 alpha2C/GIRK1/2 (AID 624;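 active = fluorescence slope after compound addition differing from the mean of all screened samples at 99.7% confidence, in either direction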;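 note: slope of fluorescence ratio to pre-addition baseline per second over 15 to 24 s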); settings: thallium flux BTC fluorescence, at 10 µM, actives lie on both sides
Chain of Alpha-2C adrenergic receptor (Homo sapiens) (P18825 whole entry, looked up): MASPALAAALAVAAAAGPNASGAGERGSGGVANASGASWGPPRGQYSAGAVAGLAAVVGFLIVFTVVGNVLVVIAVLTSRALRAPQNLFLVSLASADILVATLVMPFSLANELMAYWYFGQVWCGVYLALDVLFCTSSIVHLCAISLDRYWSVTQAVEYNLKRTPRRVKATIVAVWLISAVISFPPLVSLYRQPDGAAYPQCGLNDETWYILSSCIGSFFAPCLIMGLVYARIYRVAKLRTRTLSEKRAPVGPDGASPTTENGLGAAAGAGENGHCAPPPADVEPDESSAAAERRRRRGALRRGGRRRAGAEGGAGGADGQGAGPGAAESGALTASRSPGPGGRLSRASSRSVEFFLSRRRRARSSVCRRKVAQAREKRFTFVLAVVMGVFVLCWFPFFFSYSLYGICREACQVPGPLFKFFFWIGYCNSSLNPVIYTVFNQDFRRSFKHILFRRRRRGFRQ

[8] = inhibitors of larval lipid processing in zebrafish, primary screen, whole organism, PED6 fluorescence, gall bladder and intestine (AID 686;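 active = a full or partial loss of lipid-probe fluorescence in the fish gall bladder, intestine or both, judged by eye; inactive = no fluorescence loss, or compound toxic to the fish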;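 note: larvae 5 to 7 days old with five fish per well; signal comes from phospholipase A2 cleavage of quenched PED6 carried via bile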); settings: Zebrafish larvae PED6 lipid processing, fluorescence scoring; screened at 20 µM (by protocol)
Summary of the method: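 Incubation: overnight exposure of larvae to compound plus PED6 / Test system: live zebrafish larvae aged 5-7 days, whole organism / Amount: 5 larvae per well / Read-out basis: visual per-well fluorescence inhibition score / Signal: visual fluorescence microscopy scoring of gall bladder, gut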

[9] = inhibitors of Chlamydomonas gravitaxis, primary screen, whole organism, Chlamydomonas reinhardtii, WT vs cilia-less mutant, absorbance, 96-well (AID 463189;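 active = inhibition at or above 50% relative to wild type and mutant plate controls; inactive = inhibition below 50%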;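 note: 0% = wild type cc124 cells in DMSO and 100% = ciliumless bld1 mutant cells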); settings: OD600 absorbance, 2 days, at 10 µM, stronger effect = higher value
[10] = measured here: cell density z-score
[11] = measured here: nuclear c-Myc green intensity z-score
[12] = measured here: nuclear pErk red intensity z-score, stronger effect = higher value

Row | Compound | cell count [1] | inhibition [1] | inhibition [2] | nuclei count [2] | z-score [3, 10] | z-score [3, 11] | z-score [3, 12] | inhibition [4] | fluorescence slope [5] | NADPH fluorescence slope [6] | slope [7] | outcome [8] | inhibition [9]
1 | Cc1cc(=O)n2[nH]cnc2n1 | 517 | -4.6% (inactive) | -138% (inactive) | 125% | 1.56 | -0.453 | -0.845 | 5.57% (inactive) | -0.502 (inactive) | -0.000147 (inactive) | 0.00471 (inactive) | inactive | -0.839% (inactive)
2 | CN1CCc2c(sc3c2C(=O)NC(c2ccco2)N3)C1 (centres undefined) | 554 | -12% (inactive) | -9.3% (inactive) | 170% | -0.0126 | -0.484 | 0.477 | 4.72% (inactive) | -0.43 (inactive) | -3.1e-06 (inactive) | 0.00594 (inactive) | inactive | 7.66% (inactive)
3 | CCOC(=O)c1c(CN2CCCCC2)oc2ccc(OC)cc12 | 344 | -9.3% (inactive) | -46.9% (inactive) | 142% | 0.114 | 0.591 | 0.702 | -7.01% (inactive) | -0.416 (inactive) | -0.000135 (inactive) | 0.00729 (inactive) | inactive | 4.54% (inactive)
4 | Cn1c(=O)n(C)c2cc(C(=O)c3ccccc3)ccc21 | 534 | -14.4% (inactive) | 24.3% (inactive) | 180% | 2.47 | -0.33 | -1.62 | 20.2% (inactive) | -0.53 (inactive) | -6.3e-05 (inactive) | 0.00503 (inactive) | inactive | -6.61% (inactive)
5 | O=C(O)CCSc1ccc2ccccc2n1 | 502 | 0.3% (inactive) | -157% (inactive) | 135% | 1.96 | -1.24 | -0.378 | 15.8% (inactive) | -0.49 (inactive) | -7.2e-05 (inactive) | 0.00505 (inactive) | inactive | 9.45% (inactive)
6 | CCCCC1(C(=O)OCC)CC(CN2CCOCC2)OC1=O (centres undefined) | 448 | -21.5% (inactive) | -182% (inactive) | 167% | -1.27 | -1.52 | 2.46 | -8.95% (inactive) | -0.314 (inactive) | 1.1e-05 (inactive) | 0.00504 (inactive) | inactive | 3.54% (inactive)
7 | CCOC(=O)c1cc2cc(OC)ccc2[nH]1 | 596 | -5.3% (inactive) | -44.6% (inactive) | 87.4% | -0.384 | 1.83 | 0.163 | 5.57% (inactive) | -0.497 (inactive) | -9.6e-05 (inactive) | 0.00467 (inactive) | inactive | 26.5% (inactive)
8 | CCOc1ccc(Br)cc1CC(=O)O | 280 | -20.4% (inactive) | -108% (inactive) | 90.5% | -0.00622 | -0.788 | -0.945 | 14% (inactive) | -0.486 (inactive) | -0.000116 (inactive) | 0.00651 (inactive) | inactive | -8.79% (inactive)
9 | COc1ccc(/C=N/n2cncn2)cc1COc1ccc(NC(C)=O)cc1 | 307 | -11.9% (inactive) | -81.9% (inactive) | 99.2% | 1.57 | 0.491 | -0.528 | 24.3% (inactive) | -0.402 (inactive) | 3.3e-05 (inactive) | 0.00513 (inactive) | inactive | -6.96% (inactive)
10 | CCn1cc(C(=O)NCCCN(C)C)c(=O)c2cc(F)c(N3CCN(C)CC3)cc21 | 360 | -2.8% (inactive) | -88% (inactive) | 130% | -0.583 | 1.7 | -0.542 | -7.28% (inactive) | -0.286 (inactive) | -5e-06 (inactive) | 0.00472 (inactive) | inactive | 22% (inactive)
11 | Cc1ccc2[nH]c(CCN(C)C)c(CC#N)c2c1 | 564 | 4.9% (inactive) | -74.2% (inactive) | 206% | -1.01 | -0.567 | 1.52 | 18.6% (inactive) | -0.364 (inactive) | -2.8e-05 (inactive) | 0.0055 (inactive) | inactive | 10.4% (inactive)
12 | O=C(C1=C(O)C(=O)N(CCCN2CCOCC2)C1c1ccccn1)c1cccs1 (centres undefined) | 506 | -11.2% (inactive) | -117% (inactive) | 136% | -1.2 | -0.158 | 2.08 | -3.5% (inactive) | -0.495 (inactive) | -5.5e-05 (inactive) | 0.00674 (inactive) | inactive | -6.32% (inactive)
13 | COc1cccc(NC(=O)CSC2=C(C#N)C(c3ccco3)C3=C(CCCC3=O)N2)c1 (centres undefined) | 474 | -0.1% (inactive) | -19.9% (inactive) | 101% | 0.0221 | -0.732 | 2.07 | -3.98% (inactive) | -0.506 (inactive) | -6.2e-05 (inactive) | 0.00557 (inactive) | inactive | 2.98% (inactive)
